Data: the M2OR odorant receptor database
Numbering of substitutions follows the chain as printed.

Legend:
Conditions in all cases: stereoisomer not certain
OR4N4 (Homo sapiens) = target: T1, OR4N4 (Homo sapiens) (UniProt Q8N0Y3)
T1 sequence (whole entry): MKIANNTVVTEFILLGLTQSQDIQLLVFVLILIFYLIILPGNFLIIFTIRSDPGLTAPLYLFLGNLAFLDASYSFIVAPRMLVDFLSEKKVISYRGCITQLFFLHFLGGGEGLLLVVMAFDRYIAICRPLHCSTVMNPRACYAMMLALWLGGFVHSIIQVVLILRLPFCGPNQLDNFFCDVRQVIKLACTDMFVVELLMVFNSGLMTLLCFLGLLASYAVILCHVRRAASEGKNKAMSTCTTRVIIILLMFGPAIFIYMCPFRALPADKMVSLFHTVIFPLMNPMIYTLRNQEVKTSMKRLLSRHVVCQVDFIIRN
Summary of the method: (§1)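 Each entry records the cell line, G-protein, co-transfected protein and tags used. Methods varied with the source, often transient luciferase assays in mammalian cell lines. A receptor–molecule pair is called responsive (active) if the original authors judged its signal statistically different from baseline and non-responsive (inactive) otherwise.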

OR4N5 (Homo sapiens) = target: T2, OR4N5 (Homo sapiens) (UniProt Q8IXE1)
T2 sequence (whole entry): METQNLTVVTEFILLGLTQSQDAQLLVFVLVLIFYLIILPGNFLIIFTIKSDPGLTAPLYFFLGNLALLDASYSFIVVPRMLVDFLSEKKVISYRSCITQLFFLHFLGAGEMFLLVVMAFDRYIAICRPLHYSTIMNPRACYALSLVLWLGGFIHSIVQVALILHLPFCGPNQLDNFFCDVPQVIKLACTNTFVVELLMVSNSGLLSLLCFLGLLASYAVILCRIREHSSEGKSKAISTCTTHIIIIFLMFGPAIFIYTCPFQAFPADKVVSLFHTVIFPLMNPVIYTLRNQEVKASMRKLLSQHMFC
Summary of the method: as §1

OR4P4 (Homo sapiens) = target: T3, OR4P4 (Homo sapiens) (UniProt Q8NGL7)
T3 sequence (whole entry): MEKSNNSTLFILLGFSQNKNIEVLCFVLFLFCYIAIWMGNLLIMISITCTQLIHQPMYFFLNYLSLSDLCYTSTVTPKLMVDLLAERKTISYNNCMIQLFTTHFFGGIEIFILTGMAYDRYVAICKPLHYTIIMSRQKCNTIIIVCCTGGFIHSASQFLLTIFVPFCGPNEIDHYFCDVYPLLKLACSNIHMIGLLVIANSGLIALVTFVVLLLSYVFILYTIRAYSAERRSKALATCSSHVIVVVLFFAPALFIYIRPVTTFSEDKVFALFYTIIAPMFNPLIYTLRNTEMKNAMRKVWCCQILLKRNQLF
Summary of the method: as §1

OR4Q3 (Homo sapiens) = target: T4, OR4Q3 (Homo sapiens) (UniProt Q8NH05)
T4 sequence (whole entry): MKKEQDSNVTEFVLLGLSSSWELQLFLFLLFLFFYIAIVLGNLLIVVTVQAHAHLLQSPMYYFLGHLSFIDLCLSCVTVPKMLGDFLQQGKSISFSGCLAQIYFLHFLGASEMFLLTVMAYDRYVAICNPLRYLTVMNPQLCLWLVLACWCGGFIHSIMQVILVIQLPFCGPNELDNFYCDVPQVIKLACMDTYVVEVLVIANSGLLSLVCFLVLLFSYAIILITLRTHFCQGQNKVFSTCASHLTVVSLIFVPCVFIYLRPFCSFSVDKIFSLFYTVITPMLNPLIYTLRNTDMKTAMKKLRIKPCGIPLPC
Summary of the method: as §1

OR4S1 (Homo sapiens) = target: T5, OR4S1 (Homo sapiens) (UniProt Q8NGB4)
T5 sequence (whole entry): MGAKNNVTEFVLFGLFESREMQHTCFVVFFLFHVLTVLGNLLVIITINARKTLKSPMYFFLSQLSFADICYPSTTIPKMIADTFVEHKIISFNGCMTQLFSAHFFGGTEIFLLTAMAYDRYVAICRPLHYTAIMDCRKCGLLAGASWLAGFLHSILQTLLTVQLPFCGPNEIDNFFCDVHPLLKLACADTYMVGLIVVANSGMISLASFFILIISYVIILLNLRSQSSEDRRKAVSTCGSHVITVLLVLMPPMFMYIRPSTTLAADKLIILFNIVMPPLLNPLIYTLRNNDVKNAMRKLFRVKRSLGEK
Summary of the method: as §1

OR4S2 (Homo sapiens) = target: T6, OR4S2 (Homo sapiens) (UniProt Q8NH73)
T6 sequence (whole entry): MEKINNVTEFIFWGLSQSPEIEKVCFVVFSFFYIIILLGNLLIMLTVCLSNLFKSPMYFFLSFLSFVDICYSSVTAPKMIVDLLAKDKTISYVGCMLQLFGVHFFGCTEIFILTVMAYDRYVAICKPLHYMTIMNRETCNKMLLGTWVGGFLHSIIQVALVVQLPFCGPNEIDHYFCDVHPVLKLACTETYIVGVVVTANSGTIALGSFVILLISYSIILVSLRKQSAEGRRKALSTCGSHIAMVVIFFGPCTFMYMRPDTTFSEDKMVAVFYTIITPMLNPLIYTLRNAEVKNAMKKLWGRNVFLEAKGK
Summary of the method: as §1

OR4X1 (Homo sapiens) = target: T7, OR4X1 (Homo sapiens) (UniProt Q8NH49)
T7 sequence (whole entry): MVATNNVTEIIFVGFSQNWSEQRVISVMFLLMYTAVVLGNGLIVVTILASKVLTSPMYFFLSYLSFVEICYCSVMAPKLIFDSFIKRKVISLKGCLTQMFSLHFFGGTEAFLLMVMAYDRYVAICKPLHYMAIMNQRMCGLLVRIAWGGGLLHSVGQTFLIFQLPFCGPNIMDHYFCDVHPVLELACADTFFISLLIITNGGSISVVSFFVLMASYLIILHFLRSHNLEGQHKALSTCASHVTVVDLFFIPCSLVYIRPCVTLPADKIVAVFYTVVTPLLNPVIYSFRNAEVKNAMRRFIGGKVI
Summary of the method: as §1

OR4X2 (Homo sapiens) = target: T8, OR4X2 (Homo sapiens) (UniProt Q8NGF9)
T8 sequence (whole entry): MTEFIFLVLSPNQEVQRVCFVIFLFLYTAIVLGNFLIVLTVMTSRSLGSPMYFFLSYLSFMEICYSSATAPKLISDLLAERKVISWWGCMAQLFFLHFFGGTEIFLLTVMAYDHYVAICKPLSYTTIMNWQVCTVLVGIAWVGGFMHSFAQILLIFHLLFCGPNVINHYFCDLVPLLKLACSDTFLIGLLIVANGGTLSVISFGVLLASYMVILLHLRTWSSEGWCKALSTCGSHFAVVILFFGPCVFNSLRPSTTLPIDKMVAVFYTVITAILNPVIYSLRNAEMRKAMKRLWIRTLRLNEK
Summary of the method: as §1

OR51A2 (Homo sapiens) = target: T9, OR51A2 (Homo sapiens) (UniProt Q8NGJ7)
T9 sequence (whole entry): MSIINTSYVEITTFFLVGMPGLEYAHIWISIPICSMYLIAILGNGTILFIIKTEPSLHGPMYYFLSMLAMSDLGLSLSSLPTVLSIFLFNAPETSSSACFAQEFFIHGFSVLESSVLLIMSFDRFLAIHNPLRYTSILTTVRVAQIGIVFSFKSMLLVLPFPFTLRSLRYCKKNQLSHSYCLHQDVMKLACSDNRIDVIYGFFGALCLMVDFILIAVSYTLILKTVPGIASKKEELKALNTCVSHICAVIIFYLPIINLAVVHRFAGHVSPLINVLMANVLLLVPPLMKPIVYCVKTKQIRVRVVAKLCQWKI
Summary of the method: as §1

OR51A4 (Homo sapiens) = target: T10, OR51A4 (Homo sapiens) (UniProt Q8NGJ6)
T10 sequence (whole entry): T9 sequence (whole entry) with G59E, T94I, S97N, S167N, P227L, E235Q, G267R, M288T, K289N, W311R
Summary of the method: as §1

OR51A7 (Homo sapiens) = target: T11, OR51A7 (Homo sapiens) (UniProt Q8NH64)
T11 sequence (whole entry): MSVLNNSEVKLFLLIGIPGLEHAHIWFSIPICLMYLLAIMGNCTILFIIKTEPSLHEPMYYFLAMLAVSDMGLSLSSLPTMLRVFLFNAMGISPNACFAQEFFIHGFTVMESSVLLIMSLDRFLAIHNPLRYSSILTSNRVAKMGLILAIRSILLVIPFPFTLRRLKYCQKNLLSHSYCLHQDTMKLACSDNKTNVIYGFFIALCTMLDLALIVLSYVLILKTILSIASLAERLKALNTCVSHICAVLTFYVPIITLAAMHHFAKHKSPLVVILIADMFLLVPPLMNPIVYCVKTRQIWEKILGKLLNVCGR
Summary of the method: as §1

OR51B2 (Homo sapiens) = target: T12, OR51B2 (Homo sapiens) (UniProt Q9Y5P1)
T12 sequence (whole entry): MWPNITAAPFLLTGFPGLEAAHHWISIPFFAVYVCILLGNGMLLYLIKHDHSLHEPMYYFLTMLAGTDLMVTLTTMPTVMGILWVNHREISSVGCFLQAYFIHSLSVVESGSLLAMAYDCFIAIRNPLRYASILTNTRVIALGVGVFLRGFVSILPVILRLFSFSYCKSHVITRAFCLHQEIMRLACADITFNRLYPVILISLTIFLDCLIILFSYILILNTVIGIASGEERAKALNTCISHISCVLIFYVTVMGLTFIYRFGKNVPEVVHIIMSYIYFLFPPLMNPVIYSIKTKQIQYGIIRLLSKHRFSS
Summary of the method: as §1

OR51B4 (Homo sapiens) = target: T13, OR51B4 (Homo sapiens) (UniProt Q9Y5P0)
T13 sequence (whole entry): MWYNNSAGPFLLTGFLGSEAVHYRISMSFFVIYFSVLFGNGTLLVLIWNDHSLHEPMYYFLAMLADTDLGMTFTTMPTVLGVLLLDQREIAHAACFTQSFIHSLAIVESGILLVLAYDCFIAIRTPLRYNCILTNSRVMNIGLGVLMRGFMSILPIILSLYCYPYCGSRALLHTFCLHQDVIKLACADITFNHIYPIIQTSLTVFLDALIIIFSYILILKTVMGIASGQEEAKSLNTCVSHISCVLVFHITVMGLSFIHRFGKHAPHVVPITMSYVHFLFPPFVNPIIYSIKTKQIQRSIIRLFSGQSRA
Summary of the method: as §1

OR51B5 (Homo sapiens) = target: T14, OR51B5 (Homo sapiens) (UniProt Q9H339)
T14 sequence (whole entry): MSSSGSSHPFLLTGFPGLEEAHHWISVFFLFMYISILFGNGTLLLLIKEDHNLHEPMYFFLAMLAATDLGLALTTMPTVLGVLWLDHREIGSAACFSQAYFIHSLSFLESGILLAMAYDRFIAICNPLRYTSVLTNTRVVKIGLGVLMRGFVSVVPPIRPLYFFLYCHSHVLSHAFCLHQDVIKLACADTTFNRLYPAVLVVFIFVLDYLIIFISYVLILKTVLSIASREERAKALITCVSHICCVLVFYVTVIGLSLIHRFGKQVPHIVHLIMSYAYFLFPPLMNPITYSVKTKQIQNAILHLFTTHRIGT
Summary of the method: as §1

OR51B6 (Homo sapiens) = target: T15, OR51B6 (Homo sapiens) (UniProt Q9H340)
T15 sequence (whole entry): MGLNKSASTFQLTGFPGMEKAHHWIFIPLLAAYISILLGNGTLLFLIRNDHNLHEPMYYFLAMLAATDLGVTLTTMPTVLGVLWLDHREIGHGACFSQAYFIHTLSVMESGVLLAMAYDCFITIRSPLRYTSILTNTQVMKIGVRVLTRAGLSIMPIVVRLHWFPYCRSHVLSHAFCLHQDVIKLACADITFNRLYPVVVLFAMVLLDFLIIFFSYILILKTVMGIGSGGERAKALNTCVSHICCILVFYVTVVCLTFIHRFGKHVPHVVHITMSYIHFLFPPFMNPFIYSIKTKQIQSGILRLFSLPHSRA
Summary of the method: as §1

OR4N2 = tested on: T16, OR4N2
T16 sequence (whole entry): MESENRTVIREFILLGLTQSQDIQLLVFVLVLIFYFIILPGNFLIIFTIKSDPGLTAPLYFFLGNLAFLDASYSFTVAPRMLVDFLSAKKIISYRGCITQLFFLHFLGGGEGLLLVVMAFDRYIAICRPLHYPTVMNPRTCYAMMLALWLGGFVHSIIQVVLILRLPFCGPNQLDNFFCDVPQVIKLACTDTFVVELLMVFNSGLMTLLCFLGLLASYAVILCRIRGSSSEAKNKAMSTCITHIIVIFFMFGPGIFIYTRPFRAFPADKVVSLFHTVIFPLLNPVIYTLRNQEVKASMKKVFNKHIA
Summary of the method: as §1

OR4Q3 T135A = tested on: T17, OR4Q3 T135A
T17 sequence (whole entry): T4 sequence (whole entry) with T135A
Summary of the method: as §1

Structure (SMILES)	odorant receptor agonist call (OR4N4 (Homo sapiens))	odorant receptor agonist call (OR4N5 (Homo sapiens))	odorant receptor agonist call (OR4P4 (Homo sapiens))	odorant receptor agonist call (OR4Q3 (Homo sapiens))	odorant receptor agonist call (OR4S1 (Homo sapiens))	odorant receptor agonist call (OR4S2 (Homo sapiens))	odorant receptor agonist call (OR4X1 (Homo sapiens))	odorant receptor agonist call (OR4X2 (Homo sapiens))	odorant receptor agonist call (OR51A2 (Homo sapiens))	odorant receptor agonist call (OR51A4 (Homo sapiens))	odorant receptor agonist call (OR51A7 (Homo sapiens))	odorant receptor agonist call (OR51B2 (Homo sapiens))	odorant receptor agonist call (OR51B4 (Homo sapiens))	odorant receptor agonist call (OR51B5 (Homo sapiens))	odorant receptor agonist call (OR51B6 (Homo sapiens))	odorant receptor agonist call (OR4N2)	odorant receptor agonist call (OR4Q3 T135A)
CCC(S)C(C)CO (stereo not drawn)	inactive	inactive	inactive	inactive	inactive	inactive	inactive	inactive	inactive	inactive	inactive	inactive	inactive	inactive	inactive	–	–
CCCCCCCCC(=O)O	–	–	–	–	–	–	–	–	–	inactive	–	–	–	–	–	–	–
Cc1cnc(C)c(C)n1	inactive	inactive	inactive	inactive	inactive	inactive	inactive	inactive	inactive	inactive	inactive	inactive	inactive	inactive	inactive	inactive	inactive
CC1=C(O)C(=O)C(C)O1 (stereo not drawn)	inactive	inactive	inactive	inactive	inactive	inactive	inactive	inactive	inactive	inactive	inactive	inactive	inactive	inactive	inactive	inactive	inactive
CC(C)=CCCC(C)=CCCC(C)=CCO	–	–	–	–	–	–	–	–	–	–	–	–	–	active	–	–	–
CC1=NC(C)C(C)S1 (stereo not drawn)	inactive	inactive	inactive	inactive	inactive	inactive	inactive	inactive	inactive	inactive	inactive	inactive	inactive	inactive	inactive	inactive	inactive
